According to ChEMBL document CHEMBL1926569, “Novel (E)-1-(4-methyl-2-(alkylamino)thiazol-5-yl)-3-arylprop-2-en-1-ones as potent antimicrobial agents” (2011):
≈ marks a conversion by molar mass, not a printed value.

Assays:
Staphylococcus aureus [1] = experiment: Antibacterial activity against Staphylococcus aureus ATCC 6538 after 24 hrs by microdilution method; assay type: functional; conditions: ATCC 6538, 24 h
How it was run: (§1)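 Broth microdilution in 96-well plates. Bacterial suspensions were adjusted in sterile saline to 1.0 × 10⁵ CFU/ml, prepared daily and kept at 4 °C. Compound was added to LB broth with 1.0 × 10⁴ CFU per well and shaken at 160 rpm for 24 h at […] (so in the source). MIC is the lowest concentration with no visible growth under a binocular microscope. OD655 was also read. Duplicate, repeated three times.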

Bacillus cereus [2] = experiment: Antibacterial activity against clinical isolate of Bacillus cereus after 24 hrs by microdilution method; assay type: functional; how it was run: as §1
Micrococcus flavus [3] = experiment: Antibacterial activity against Micrococcus flavus ATCC 10240 after 24 hrs by microdilution method; assay type: functional; conditions: ATCC 10240, 24 h; how it was run: as §1
Listeria monocytogenes [4] = experiment: Antibacterial activity against Listeria monocytogenes NCTC 7973 after 24 hrs by microdilution method; assay type: functional; conditions: NCTC 7973, 24 h; how it was run: as §1
Pseudomonas aeruginosa [5] = experiment: Antibacterial activity against Pseudomonas aeruginosa ATCC 27853 after 24 hrs by microdilution method; assay type: functional; conditions: ATCC 27853, 24 h; how it was run: as §1
Salmonella typhimurium [6] = experiment: Antibacterial activity against Salmonella Typhimurium ATCC 13311 after 24 hrs by microdilution method; assay type: functional, Salmonella enterica subsp. enterica serovar Typhimurium; conditions: Salmonella enterica, ATCC 13311, 24 h; how it was run: as §1
Escherichia coli [7] = experiment: Antibacterial activity against Escherichia coli ATCC 35210 after 24 hrs by microdilution method; assay type: functional; conditions: ATCC 35210, 24 h; how it was run: as §1
Enterococcus faecalis [8] = experiment: Antibacterial activity against Enterococcus faecalis isolated from human after 24 hrs by microdilution method; assay type: functional; how it was run: as §1
Staphylococcus aureus [9] = experiment: Antibacterial activity against Staphylococcus aureus ATCC 6538 incubated for 24 hrs followed by serial sub-cultivation for 24 hrs by microdilution method; assay type: functional; conditions: ATCC 6538, 24 h
How it was run: (§2)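 MBC: after the 24 h LB broth microdilution (1.0 × 10⁴ CFU per well, 160 rpm), wells were serially sub-cultured into fresh broth plates and incubated a further 24 h. MBC is the lowest concentration with no visible growth, taken as 99.5% killing of the original inoculum. Duplicate, repeated three times.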

Bacillus cereus [10] = experiment: Antibacterial activity against clinical isolate of Bacillus cereus incubated for 24 hrs followed by serial sub-cultivation for 24 hrs by microdilution; assay type: functional; how it was run: as §2
Micrococcus flavus [11] = experiment: Antibacterial activity against Micrococcus flavus ATCC 10240 incubated for 24 hrs followed by serial sub-cultivation for 24 hrs by microdilution; assay type: functional; conditions: ATCC 10240, 24 h; how it was run: as §2
Listeria monocytogenes [12] = experiment: Antibacterial activity against Listeria monocytogenes NCTC 7973 incubated for 24 hrs followed by serial sub-cultivation for 24 hrs by microdilution; assay type: functional; conditions: NCTC 7973, 24 h; how it was run: as §2
Pseudomonas aeruginosa [13] = experiment: Antibacterial activity against Pseudomonas aeruginosa ATCC 27853 incubated for 24 hrs followed by serial sub-cultivation for 24 hrs by microdilution; assay type: functional; conditions: ATCC 27853, 24 h; how it was run: as §2
Salmonella typhimurium [14] = experiment: Antibacterial activity against Salmonella Typhimurium ATCC 13311 incubated for 24 hrs followed by serial sub-cultivation for 24 hrs by microdilution; assay type: functional, Salmonella enterica subsp. enterica serovar Typhimurium; conditions: Salmonella enterica, ATCC 13311, 24 h; how it was run: as §2
Escherichia coli [15] = experiment: Antibacterial activity against Escherichia coli ATCC 35210 incubated for 24 hrs followed by serial sub-cultivation for 24 hrs by microdilution; assay type: functional; conditions: ATCC 35210, 24 h; how it was run: as §2
Enterococcus faecalis [16] = experiment: Antibacterial activity against Enterococcus faecalis isolated from human incubated for 24 hrs followed by serial sub-cultivation for 24 hrs by microdilution; assay type: functional; how it was run: as §2
Aspergillus ochraceus [17] = experiment: Antifungal activity against Aspergillus ochraceus ATCC 12066 after 72 hrs by serial dilution technique; assay type: functional; conditions: ATCC 12066, 72 h
How it was run: (§3)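 Modified microdilution in 96-well plates. Fungi were kept on malt agar at 4 °C. Spores were washed off in sterile 0.85% saline with 0.1% Tween 80. Compounds were dissolved at 1 mg/ml in 5% DMSO with 0.1% Tween 80 and added to malt broth with inoculum. Plates were shaken at 160 rpm for 72 h at 28 °C. Duplicate, repeated three times.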

Aspergillus niger [18] = experiment: Antifungal activity against Aspergillus niger ATCC 6275 after 72 hrs by serial dilution technique; assay type: functional; conditions: ATCC 6275, 72 h; how it was run: as §3
Aspergillus flavus [19] = experiment: Antifungal activity against Aspergillus flavus ATCC 9643 after 72 hrs by serial dilution technique; assay type: functional; conditions: ATCC 9643, 72 h; how it was run: as §3
Talaromyces funiculosus [20] = experiment: Antifungal activity against Penicillium funiculosum ATCC 36839 after 72 hrs by serial dilution technique; assay type: functional; conditions: ATCC 36839, 72 h; how it was run: as §3
Penicillium ochrochloron [21] = experiment: Antifungal activity against Penicillium ochrochloron ATCC 9112 after 72 hrs by serial dilution technique; assay type: functional; conditions: ATCC 9112, 72 h; how it was run: as §3
Trichoderma viride [22] = experiment: Antifungal activity against Trichoderma viride IAM 5061 after 72 hrs by serial dilution technique; assay type: functional; conditions: IAM 5061, 72 h; how it was run: as §3
Candida albicans [23] = experiment: Antifungal activity against Candida albicans isolated from human after 72 hrs by serial dilution technique; assay type: functional; how it was run: as §3
Aspergillus ochraceus [24] = experiment: Antifungal activity against Aspergillus ochraceus ATCC 12066 incubated for 72 hrs followed by serial sub-cultivation for 72 hrs by serial dilution technique; assay type: functional; conditions: ATCC 12066, 72 h
How it was run: (§4)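 MFC: material from 72 h malt broth microdilution wells was serially sub-cultured into fresh broth plates and incubated a further 72 h at 28 °C. Fungicidal concentration is taken from growth after sub-culture. Duplicate, repeated three times.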

Aspergillus fumigatus [25] = experiment: Antifungal activity against Aspergillus fumigatus isolated from human incubated for 72 hrs followed by serial sub-cultivation for 72 hrs by serial dilution technique; assay type: functional; how it was run: as §4
Aspergillus niger [26] = experiment: Antifungal activity against Aspergillus niger ATCC 6275 incubated for 72 hrs followed by serial sub-cultivation for 72 hrs by serial dilution technique; assay type: functional; conditions: ATCC 6275, 72 h; how it was run: as §4
Aspergillus flavus [27] = experiment: Antifungal activity against Aspergillus flavus ATCC 9643 incubated for 72 hrs followed by serial sub-cultivation for 72 hrs by serial dilution technique; assay type: functional; conditions: ATCC 9643, 72 h; how it was run: as §4
Talaromyces funiculosus [28] = experiment: Antifungal activity against Penicillium funiculosum ATCC 36839 incubated for 72 hrs followed by serial sub-cultivation for 72 hrs by serial dilution technique; assay type: functional; conditions: ATCC 36839, 72 h; how it was run: as §4
Penicillium ochrochloron [29] = experiment: Antifungal activity against Penicillium ochrochloron ATCC 9112 incubated for 72 hrs followed by serial sub-cultivation for 72 hrs by serial dilution technique; assay type: functional; conditions: ATCC 9112, 72 h; how it was run: as §4
Trichoderma viride [30] = experiment: Antifungal activity against Trichoderma viride IAM 5061 incubated for 72 hrs followed by serial sub-cultivation for 72 hrs by serial dilution technique; assay type: functional; conditions: IAM 5061, 72 h; how it was run: as §4
Candida albicans [31] = experiment: Antifungal activity against Candida albicans isolated from human incubated for 72 hrs followed by serial sub-cultivation for 72 hrs by serial dilution technique; assay type: functional; how it was run: as §4
Pseudomonas aeruginosa [32] = experiment: Ratio of ampicillin MIC to compound MIC for Pseudomonas aeruginosa ATCC 27853; assay type: functional
Aspergillus ochraceus [33] = experiment: Ratio of bifonazole to compound for Aspergillus ochraceus ATCC 12066; assay type: functional
Aspergillus niger [34] = experiment: Ratio of bifonazole to compound for Aspergillus niger ATCC 6275; assay type: functional
Talaromyces funiculosus [35] = experiment: Ratio of bifonazole to compound for Penicillium funiculosum ATCC 36839; assay type: functional
Penicillium ochrochloron [36] = experiment: Ratio of bifonazole to compound for Penicillium ochrochloron ATCC 9112; assay type: functional
Trichoderma viride [37] = experiment: Ratio of bifonazole to compound for Trichoderma viride IAM 5061; assay type: functional
Candida albicans [38] = experiment: Ratio of bifonazole to compound for Candida albicans isolated from human; assay type: functional
Aspergillus ochraceus [39] = experiment: Ratio of ketoconazole to compound for Aspergillus ochraceus ATCC 12066; assay type: functional
Aspergillus fumigatus [40] = experiment: Ratio of ketoconazole to compound for Aspergillus fumigatus isolated from human; assay type: functional
Penicillium ochrochloron [41] = experiment: Ratio of ketoconazole to compound for Penicillium ochrochloron ATCC 9112; assay type: functional
Candida albicans [42] = experiment: Ratio of ketoconazole to compound for Candida albicans isolated from human; assay type: functional
Aspergillus ochraceus [43] = experiment: Antifungal activity against Aspergillus ochraceus after 72 hrs by serial dilution technique

- MIC (Staphylococcus aureus [1]): 66.2 µM (≈ 20 µg/mL)
- MIC (Bacillus cereus [2]): 66.2 µM (≈ 20 µg/mL)
- MIC (Micrococcus flavus [3]): 31.3 µM (≈ 9.47 µg/mL)
- MIC (Listeria monocytogenes [4]): 82.8 µM (≈ 25 µg/mL)
- MIC (Pseudomonas aeruginosa [5]): 82.8 µM (≈ 25 µg/mL)
- MIC (Salmonella typhimurium [6]): 33.1 µM (≈ 10 µg/mL)
- MIC (Escherichia coli [7]): 82.8 µM (≈ 25 µg/mL)
- MIC (Enterococcus faecalis [8]): 82.8 µM (≈ 25 µg/mL)
- MIC (Aspergillus ochraceus [17]): 66.2 µM (≈ 20 µg/mL)
- MIC (Aspergillus niger [18]): 49.7 µM (≈ 15 µg/mL)
- MIC (Aspergillus flavus [19]): 66.2 µM (≈ 20 µg/mL)
- MIC (Talaromyces funiculosus [20]): 33.1 µM (≈ 10 µg/mL)
- MIC (Penicillium ochrochloron [21]): 66.2 µM (≈ 20 µg/mL)
- MIC (Trichoderma viride [22]): 33.1 µM (≈ 10 µg/mL)
- MIC (Candida albicans [23]): 33.1 µM (≈ 10 µg/mL)
- MIC (Aspergillus ochraceus [43]): 49.7 µM (≈ 15 µg/mL)
Structure (SMILES): CCNc1nc(C)c(C(=O)/C=C/c2ccccc2OC)s1
- MBC (Staphylococcus aureus [9]): 99.3 µM (≈ 30 µg/mL)
- MBC (Bacillus cereus [10]): 82.8 µM (≈ 25 µg/mL)
- MBC (Micrococcus flavus [11]): 82.8 µM (≈ 25 µg/mL)
- MBC (Listeria monocytogenes [12]): 116 µM (≈ 35 µg/mL)
- MBC (Pseudomonas aeruginosa [13]): 99.3 µM (≈ 30 µg/mL)
- MBC (Salmonella typhimurium [14]): 82.8 µM (≈ 25 µg/mL)
- MBC (Escherichia coli [15]): 82.8 µM (≈ 25 µg/mL)
- MBC (Enterococcus faecalis [16]): 82.8 µM (≈ 25 µg/mL)
- MFC (Aspergillus ochraceus [24]): 82.8 µM (≈ 25 µg/mL)
- MFC (Aspergillus fumigatus [25]): 66.2 µM (≈ 20 µg/mL)
- MFC (Aspergillus niger [26]): 66.2 µM (≈ 20 µg/mL)
- MFC (Aspergillus flavus [27]): 82.8 µM (≈ 25 µg/mL)
- MFC (Talaromyces funiculosus [28]): 66.2 µM (≈ 20 µg/mL)
- MFC (Penicillium ochrochloron [29]): 82.8 µM (≈ 25 µg/mL)
- MFC (Trichoderma viride [30]): 66.2 µM (≈ 20 µg/mL)
- MFC (Candida albicans [31]): 66.2 µM (≈ 20 µg/mL)
- Ratio (Pseudomonas aeruginosa [32]): 10
- Ratio (Aspergillus ochraceus [33]): 10
- Ratio (Aspergillus niger [34]): 10
- Ratio (Talaromyces funiculosus [35]): 10
- Ratio (Penicillium ochrochloron [36]): 10
- Ratio (Trichoderma viride [37]): 10
- Ratio (Candida albicans [38]): 10
- Ratio (Aspergillus ochraceus [39]): 10
- Ratio (Aspergillus fumigatus [40]): 10
- Ratio (Penicillium ochrochloron [41]): 10
- Ratio (Candida albicans [42]): 10
